Reference: ChEMBL document CHEMBL5247578, “Effective synthesis of benzimidazoles-imidazo[1,2-a]pyrazine conjugates: A comparative study of mono-and bis-benzimidazoles for antitumor activity” (Eur J Med Chem, 2019)

Tests used:
Assay type in all cases: functional
[1] = tested on: HOP-62; experiment: Antiproliferative activity against human HOP-62 cells assessed as cell growth inhibition at 10 uM incubated for 48 hrs by sulforhodamine B assay relative to control
How it was run: (§1)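 NCI-60 one-dose prescreen at 10^-5 M. Cells grown in RPMI 1640 with 5% FBS and 2 mM glutamine, preincubated 24 h, then exposed 48 h at 37 °C. Adherent lines TCA-fixed, SRB-stained, A515 read. Growth percent relative to time-zero and control; negative values mean cell kill.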

[2] = tested on: SK-OV-3; experiment: Antiproliferative activity against human SK-OV-3 cells assessed as cell growth inhibition at 10 uM incubated for 48 hrs by sulforhodamine B assay relative to control
How it was run: (§2)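 NCI-60 single-dose screen at 10^-5 M. Cells grown in RPMI 1640 with 5% FBS and 2 mM L-glutamine, plated at 5,000–40,000 cells/well, and preincubated 24 h. Drug (DMSO stock) added and incubated 48 h at 37 °C, 5% CO2. Adherent cells fixed with cold TCA, stained with 0.4% SRB in 1% acetic acid, dye solubilized in 10 mM trizma base, A515 read. Percent growth taken against time-zero and untreated control.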

[3] = tested on: Hs-578T; experiment: Antiproliferative activity against human Hs-578T cells assessed as cell growth inhibition at 10 uM incubated for 48 hrs by sulforhodamine B assay relative to control; how it was run: as §2
[4] = tested on: SR; experiment: Antiproliferative activity against human SR cells assessed as cell growth inhibition at 10 uM incubated for 48 hrs by sulforhodamine B assay relative to control; how it was run: as §2
[5] = tested on: OVCAR-4; experiment: Antiproliferative activity against human OVCAR-4 cells assessed as cell growth inhibition at 10 uM incubated for 48 hrs by sulforhodamine B assay relative to control; how it was run: as §2
[6] = tested on: SK-MEL-28; experiment: Antiproliferative activity against human SK-MEL-28 cells assessed as cell growth inhibition at 10 uM incubated for 48 hrs by sulforhodamine B assay relative to control; how it was run: as §2
[7] = tested on: HL-60; experiment: Antiproliferative activity against human HL-60 cells assessed as cell growth inhibition at 10 uM incubated for 48 hrs by sulforhodamine B assay relative to control; how it was run: as §1
[8] = tested on: T47D; experiment: Antiproliferative activity against human T47D cells assessed as cell growth inhibition at 10 uM incubated for 48 hrs by sulforhodamine B assay relative to control; how it was run: as §2
[9] = tested on: HCC 2998; experiment: Antiproliferative activity against human HCC 2998 cells assessed as cell growth inhibition at 10 uM incubated for 48 hrs by sulforhodamine B assay relative to control; how it was run: as §1
[10] = tested on: OVCAR-3; experiment: Antiproliferative activity against human OVCAR-3 cells assessed as cell growth inhibition at 10 uM incubated for 48 hrs by sulforhodamine B assay relative to control; how it was run: as §2
[11] = tested on: UACC-62; experiment: Antiproliferative activity against human UACC-62 cells assessed as cell growth inhibition at 10 uM incubated for 48 hrs by sulforhodamine B assay relative to control; how it was run: as §2
[12] = tested on: CAKI-1; experiment: Antiproliferative activity against human CAKI-1 cells assessed as cell growth inhibition at 10 uM incubated for 48 hrs by sulforhodamine B assay relative to control
How it was run: (§3)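 Single-dose NCI-60 prescreen at 10^-5 M. Cells in RPMI 1640 with 5% FBS and 2 mM L-glutamine, seeded 5,000–40,000 cells/well with 24 h preincubation, then drug exposure for 48 h at 37 °C under 5% CO2. Growth read by SRB staining of TCA-fixed cells at 515 nm against time-zero and untreated controls. Negative growth values denote cell kill.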

[13] = tested on: SNB-19; experiment: Antiproliferative activity against human SNB-19 cells assessed as cell growth inhibition at 10 uM incubated for 48 hrs by sulforhodamine B assay relative to control; how it was run: as §2
[14] = tested on: IGROV-1; experiment: Antiproliferative activity against human IGROV-1 cells assessed as cell growth inhibition at 10 uM incubated for 48 hrs by sulforhodamine B assay relative to control; how it was run: as §2
[15] = tested on: DU-145; experiment: Antiproliferative activity against human DU-145 cells assessed as cell growth inhibition at 10 uM incubated for 48 hrs by sulforhodamine B assay relative to control; how it was run: as §1
[16] = tested on: TK-10; experiment: Antiproliferative activity against human TK-10 cells assessed as cell growth inhibition at 10 uM incubated for 48 hrs by sulforhodamine B assay relative to control; how it was run: as §2
[17] = tested on: U-251; experiment: Antiproliferative activity against human U-251 cells assessed as cell growth inhibition at 10 uM incubated for 48 hrs by sulforhodamine B assay relative to control; how it was run: as §2
[18] = tested on: MOLT-4; experiment: Antiproliferative activity against human MOLT-4 cells assessed as cell growth inhibition at 10 uM incubated for 48 hrs by sulforhodamine B assay relative to control; how it was run: as §2
[19] = tested on: SK-MEL-5; experiment: Antiproliferative activity against human SK-MEL-5 cells assessed as cell growth inhibition at 10 uM incubated for 48 hrs by sulforhodamine B assay relative to control; how it was run: as §2
[20] = tested on: EKVX; experiment: Antiproliferative activity against human EKVX cells assessed as cell growth inhibition at 10 uM incubated for 48 hrs by sulforhodamine B assay relative to control; how it was run: as §1
[21] = tested on: COLO 205; experiment: Antiproliferative activity against human COLO 205 cells assessed as cell growth inhibition at 10 uM incubated for 48 hrs by sulforhodamine B assay relative to control; how it was run: as §3
[22] = tested on: SF-295; experiment: Antiproliferative activity against human SF-295 cells assessed as cell growth inhibition at 10 uM incubated for 48 hrs by sulforhodamine B assay relative to control; how it was run: as §2
[23] = tested on: Malme-3M; experiment: Antiproliferative activity against human Malme-3M cells assessed as cell growth inhibition at 10 uM incubated for 48 hrs by sulforhodamine B assay relative to control; how it was run: as §2
[24] = tested on: BT-549; experiment: Antiproliferative activity against human BT-549 cells assessed as cell growth inhibition at 10 uM incubated for 48 hrs by sulforhodamine B assay relative to control; how it was run: as §3
[25] = tested on: UACC-257; experiment: Antiproliferative activity against human UACC-257 cells assessed as cell growth inhibition at 10 uM incubated for 48 hrs by sulforhodamine B assay relative to control; how it was run: as §2
[26] = tested on: MDA-MB-468; experiment: Antiproliferative activity against human MDA-MB-468 cells assessed as cell growth inhibition at 10 uM incubated for 48 hrs by sulforhodamine B assay relative to control; how it was run: as §2
[27] = tested on: K562; experiment: Antiproliferative activity against human K562 cells assessed as cell growth inhibition at 10 uM incubated for 48 hrs by sulforhodamine B assay relative to control; how it was run: as §2
[28] = tested on: SF-268; experiment: Antiproliferative activity against human SF-268 cells assessed as cell growth inhibition at 10 uM incubated for 48 hrs by sulforhodamine B assay relative to control; how it was run: as §2
[29] = tested on: MDA-MB-231; experiment: Antiproliferative activity against human MDA-MB-231 cells assessed as cell growth inhibition at 10 uM incubated for 48 hrs by sulforhodamine B assay relative to control; how it was run: as §2
[30] = tested on: ACHN; experiment: Antiproliferative activity against human ACHN cells assessed as cell growth inhibition at 10 uM incubated for 48 hrs by sulforhodamine B assay relative to control; how it was run: as §3

## c1cn2cc(-c3ccc4ncn(C5CCCCC5)c4c3)nc(-c3ccc4ncn(C5CCCCC5)c4c3)c2n1
[1]
  inhibition at 10 µM: 42.6%
[2]
  inhibition at 10 µM: 14.8%
[3]
  inhibition at 10 µM: 43.3%
[4]
  inhibition at 10 µM: 71.8%
[5]
  inhibition at 10 µM: 22.8%
[6]
  inhibition at 10 µM: 24.4%
[7]
  inhibition at 10 µM: 51%
[8]
  inhibition at 10 µM: 54.9%
[9]
  inhibition at 10 µM: 17.7%
[10]
  inhibition at 10 µM: 40.4%
[11]
  inhibition at 10 µM: 51.9%
[12]
  inhibition at 10 µM: 54.6%
[13]
  inhibition at 10 µM: 41.2%
[14]
  inhibition at 10 µM: 60.8%
[15]
  inhibition at 10 µM: 46.3%
[16]
  inhibition at 10 µM: 14.4%
[17]
  inhibition at 10 µM: 69%
[18]
  inhibition at 10 µM: 79.1%
[19]
  inhibition at 10 µM: 55.7%
[20]
  inhibition at 10 µM: 30.8%
[21]
  inhibition at 10 µM: 22.4%
[22]
  inhibition at 10 µM: 44%
[23]
  inhibition at 10 µM: 7.04%
[24]
  inhibition at 10 µM: 38.3%
[25]
  inhibition at 10 µM: 35.5%
[26]
  inhibition at 10 µM: 31.4%
[27]
  inhibition at 10 µM: 69.8%
[28]
  inhibition at 10 µM: 41.7%
[29]
  inhibition at 10 µM: 49.2%
[30]
  inhibition at 10 µM: 45.1%
